Measured values published in ChEMBL document CHEMBL5705897, “Characterization of WZ4003 and HTH-01-015 as selective inhibitors of the LKB1-tumour-suppressor-activated NUAK kinases” (Biochem J, 2014).
Calls of active or inactive are those of the source. The calls are words filed in the database; no cut-off is given here.

How the values were obtained:
[1] = biological target: Platelet-derived growth factor receptor alpha (Homo sapiens) (UniProt P16234); test: Inhibition of recombinant human PDGFRalpha (551 to 10589 residues) expressed in baculovirus infected Sf21 cells assessed as remaining activity at 1 uM using KKKKEEIYFFFG as substrate incubated for 30 mins in presence of [gamma-33P]ATP by filter binding method relative to control
Sequence of Platelet-derived growth factor receptor alpha (Homo sapiens) (P16234 whole entry, the tested form may be a part): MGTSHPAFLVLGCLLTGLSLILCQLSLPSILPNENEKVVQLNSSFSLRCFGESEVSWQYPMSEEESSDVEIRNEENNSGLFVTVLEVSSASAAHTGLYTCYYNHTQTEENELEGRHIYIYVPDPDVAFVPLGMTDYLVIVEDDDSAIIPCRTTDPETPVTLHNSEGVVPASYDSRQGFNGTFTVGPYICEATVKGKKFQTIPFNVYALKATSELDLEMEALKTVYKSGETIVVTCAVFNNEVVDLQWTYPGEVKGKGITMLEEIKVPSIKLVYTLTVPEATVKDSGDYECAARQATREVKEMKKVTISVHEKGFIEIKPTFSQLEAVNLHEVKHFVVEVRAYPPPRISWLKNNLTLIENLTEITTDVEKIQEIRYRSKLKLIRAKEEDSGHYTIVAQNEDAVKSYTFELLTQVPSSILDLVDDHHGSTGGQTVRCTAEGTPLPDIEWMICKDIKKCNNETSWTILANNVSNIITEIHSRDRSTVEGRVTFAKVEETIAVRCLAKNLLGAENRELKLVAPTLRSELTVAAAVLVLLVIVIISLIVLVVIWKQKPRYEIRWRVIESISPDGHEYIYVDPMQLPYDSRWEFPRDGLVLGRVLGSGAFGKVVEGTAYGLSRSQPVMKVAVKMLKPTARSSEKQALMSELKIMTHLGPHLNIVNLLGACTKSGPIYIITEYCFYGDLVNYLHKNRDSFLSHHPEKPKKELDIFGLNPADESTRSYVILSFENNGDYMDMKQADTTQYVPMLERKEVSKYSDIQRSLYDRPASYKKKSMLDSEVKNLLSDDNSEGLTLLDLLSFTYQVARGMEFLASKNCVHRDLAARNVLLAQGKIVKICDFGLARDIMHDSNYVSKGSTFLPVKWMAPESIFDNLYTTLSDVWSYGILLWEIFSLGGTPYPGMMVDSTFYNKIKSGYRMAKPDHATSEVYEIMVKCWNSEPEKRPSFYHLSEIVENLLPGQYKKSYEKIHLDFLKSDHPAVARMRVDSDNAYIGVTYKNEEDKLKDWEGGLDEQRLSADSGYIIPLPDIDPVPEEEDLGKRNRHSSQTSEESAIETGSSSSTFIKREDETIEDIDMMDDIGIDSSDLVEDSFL
Summary of the method: (§1)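 Screened at the International Centre for Protein Kinase Profiling against a 140-kinase panel, with inhibitor at 0.1 or 1 μM; activity expressed as percentage of DMSO control reactions, mean of triplicate reactions.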

[2] = biological target: T1, NUAK family SNF1-like kinase 1 (Homo sapiens) (UniProt O60285); test: Inhibition of NUAK1 in HEK293 cells assessed as reduction in MYPT1 phosphorylation at Ser445 residue incubated for 16 hrs by immunoblot analysis; assay type: cell-based; conditions: dose 3-10 µM
T1 sequence (whole entry): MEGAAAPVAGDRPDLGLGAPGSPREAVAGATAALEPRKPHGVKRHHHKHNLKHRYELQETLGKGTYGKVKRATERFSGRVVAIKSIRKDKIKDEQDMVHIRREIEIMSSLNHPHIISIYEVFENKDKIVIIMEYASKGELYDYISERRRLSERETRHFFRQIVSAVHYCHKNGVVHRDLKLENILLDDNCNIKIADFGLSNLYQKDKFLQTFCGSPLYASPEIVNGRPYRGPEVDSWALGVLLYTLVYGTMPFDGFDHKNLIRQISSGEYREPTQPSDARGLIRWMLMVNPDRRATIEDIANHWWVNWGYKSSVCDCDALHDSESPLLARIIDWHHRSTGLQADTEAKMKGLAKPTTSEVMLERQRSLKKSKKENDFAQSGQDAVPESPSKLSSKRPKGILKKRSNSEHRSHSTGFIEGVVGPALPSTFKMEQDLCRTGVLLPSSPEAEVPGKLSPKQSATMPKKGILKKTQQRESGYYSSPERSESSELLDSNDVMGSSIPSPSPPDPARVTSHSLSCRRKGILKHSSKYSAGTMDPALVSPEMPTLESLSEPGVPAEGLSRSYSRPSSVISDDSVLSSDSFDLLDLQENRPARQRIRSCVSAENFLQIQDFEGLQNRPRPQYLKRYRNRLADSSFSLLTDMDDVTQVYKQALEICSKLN
Summary of the method: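 HEK-293 cells exposed to inhibitor or DMSO for 16 h; medium replaced by EDTA-PBS dissociation buffer with the same inhibitor concentration to induce detachment (gentle tapping, 70 g, 3 min); cells lysed at once; MYPT1 immunoprecipitated from 0.5 mg lysate, blotted for p-Ser445 and total MYPT1; repeated three times.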

[3] = biological target: MAP kinase-interacting serine/threonine-protein kinase 2 (Homo sapiens) (UniProt Q9HBH9); test: Inhibition of recombinant human N-terminal GST/C-terminal His6-tagged MNK2alpha (2 to 465 residues) expressed in Escherichia coli assessed as remaining activity at 1 uM using eIF4E as substrate incubated for 30 mins in presence of [gamma-33P]ATP by filter binding method relative to control; summary of the method: as §1
Sequence of MAP kinase-interacting serine/threonine-protein kinase 2 (Homo sapiens) (Q9HBH9 whole entry, looked up, the tested form may be a part): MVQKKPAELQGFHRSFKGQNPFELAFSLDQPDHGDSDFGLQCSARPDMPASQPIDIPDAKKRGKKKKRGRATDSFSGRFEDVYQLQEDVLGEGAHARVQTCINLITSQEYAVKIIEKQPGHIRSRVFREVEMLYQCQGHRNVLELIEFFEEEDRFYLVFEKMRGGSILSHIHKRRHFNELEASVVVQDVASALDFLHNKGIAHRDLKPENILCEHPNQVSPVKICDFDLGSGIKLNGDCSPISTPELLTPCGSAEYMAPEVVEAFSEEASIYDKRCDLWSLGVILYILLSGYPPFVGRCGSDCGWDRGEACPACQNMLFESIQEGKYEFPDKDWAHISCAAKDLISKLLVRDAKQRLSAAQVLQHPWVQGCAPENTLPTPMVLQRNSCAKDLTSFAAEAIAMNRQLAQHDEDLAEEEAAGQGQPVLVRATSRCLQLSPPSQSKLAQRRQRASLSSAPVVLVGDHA

[4] = biological target: Mitogen-activated protein kinase kinase kinase 11 (Homo sapiens) (UniProt Q16584); test: Inhibition of recombinant human N-terminal GST-tagged MLK3 (96 to 386 residues) expressed in baculovirus infected Sf21 cells assessed as remaining activity at 1 uM using MBP as substrate incubated for 30 mins in presence of [gamma-33P]ATP by filter binding method relative to control; summary of the method: as §1
Sequence of Mitogen-activated protein kinase kinase kinase 11 (Homo sapiens) (Q16584 whole entry, looked up, the tested form may be a part): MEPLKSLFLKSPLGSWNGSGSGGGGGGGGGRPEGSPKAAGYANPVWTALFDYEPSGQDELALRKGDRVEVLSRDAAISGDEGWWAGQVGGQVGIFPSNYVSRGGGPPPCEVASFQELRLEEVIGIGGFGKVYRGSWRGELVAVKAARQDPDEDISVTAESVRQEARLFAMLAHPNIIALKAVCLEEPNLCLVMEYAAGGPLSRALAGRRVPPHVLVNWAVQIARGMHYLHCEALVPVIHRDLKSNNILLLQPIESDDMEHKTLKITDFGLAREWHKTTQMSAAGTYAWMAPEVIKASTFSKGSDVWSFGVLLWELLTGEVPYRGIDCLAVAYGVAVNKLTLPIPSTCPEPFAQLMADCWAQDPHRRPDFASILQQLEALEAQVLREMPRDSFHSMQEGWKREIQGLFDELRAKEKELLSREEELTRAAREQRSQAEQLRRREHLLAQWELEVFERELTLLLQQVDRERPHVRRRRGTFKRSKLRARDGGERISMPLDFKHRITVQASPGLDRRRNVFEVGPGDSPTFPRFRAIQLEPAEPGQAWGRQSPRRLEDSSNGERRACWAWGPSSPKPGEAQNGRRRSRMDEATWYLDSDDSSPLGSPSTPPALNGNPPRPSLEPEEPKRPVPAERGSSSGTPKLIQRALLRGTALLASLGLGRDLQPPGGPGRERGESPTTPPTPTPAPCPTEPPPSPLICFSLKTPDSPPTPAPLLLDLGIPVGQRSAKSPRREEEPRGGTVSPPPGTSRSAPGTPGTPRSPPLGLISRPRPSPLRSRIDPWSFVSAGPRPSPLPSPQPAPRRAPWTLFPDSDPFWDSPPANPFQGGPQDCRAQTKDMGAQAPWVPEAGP

[5] = tested on: Ribosomal protein S6 kinase beta-1 (Homo sapiens), P23443 [T412E]; test: Inhibition of recombinant human His6-tagged S6K1 T412E mutant (1 to 421 residues) expressed in baculovirus infected Sf21 cells assessed as remaining activity at 1 uM using KKRNRTLTV as substrate incubated for 30 mins in presence of [gamma-33P]ATP by filter binding method relative to control
Sequence of Ribosomal protein S6 kinase beta-1 (Homo sapiens), P23443 [T412E] (P23443 whole entry T412E, looked up, the tested form may be a part): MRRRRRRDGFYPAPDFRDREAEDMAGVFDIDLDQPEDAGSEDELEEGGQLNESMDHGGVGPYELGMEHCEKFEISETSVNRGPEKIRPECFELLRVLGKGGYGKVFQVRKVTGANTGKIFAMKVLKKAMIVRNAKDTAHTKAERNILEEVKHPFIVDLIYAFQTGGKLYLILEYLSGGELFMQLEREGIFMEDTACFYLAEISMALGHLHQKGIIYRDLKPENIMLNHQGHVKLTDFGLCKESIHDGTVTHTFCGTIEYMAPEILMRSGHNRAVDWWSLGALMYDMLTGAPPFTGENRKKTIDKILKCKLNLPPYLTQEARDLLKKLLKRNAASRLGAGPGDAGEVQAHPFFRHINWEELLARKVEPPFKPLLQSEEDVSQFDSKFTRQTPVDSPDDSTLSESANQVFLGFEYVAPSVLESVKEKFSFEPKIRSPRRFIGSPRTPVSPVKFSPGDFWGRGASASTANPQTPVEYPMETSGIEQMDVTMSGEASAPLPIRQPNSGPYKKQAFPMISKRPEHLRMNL
Summary of the method: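 Run within a 140-kinase specificity panel at the International Centre for Protein Kinase Profiling. Compounds were dissolved in DMSO and tested in vitro at 0.1 or 1 μM. Activity is expressed as percentage of kinase activity in DMSO control reactions, as the mean ± S.D. of triplicate reactions.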

[6] = biological target: MAP kinase-activated protein kinase 2 (Homo sapiens) (UniProt P49137); test: Inhibition of recombinant human N-terminal GST/C-terminal Myc-tagged MAPKAPK2 (46 to 400 residues) expressed in Escherichia coli assessed as remaining activity at 1 uM using KKLNRTLSVA as substrate incubated for 30 mins in presence of [gamma-33P]ATP by filter binding method relative to control; summary of the method: as §1
Sequence of MAP kinase-activated protein kinase 2 (Homo sapiens) (P49137 whole entry, looked up, the tested form may be a part): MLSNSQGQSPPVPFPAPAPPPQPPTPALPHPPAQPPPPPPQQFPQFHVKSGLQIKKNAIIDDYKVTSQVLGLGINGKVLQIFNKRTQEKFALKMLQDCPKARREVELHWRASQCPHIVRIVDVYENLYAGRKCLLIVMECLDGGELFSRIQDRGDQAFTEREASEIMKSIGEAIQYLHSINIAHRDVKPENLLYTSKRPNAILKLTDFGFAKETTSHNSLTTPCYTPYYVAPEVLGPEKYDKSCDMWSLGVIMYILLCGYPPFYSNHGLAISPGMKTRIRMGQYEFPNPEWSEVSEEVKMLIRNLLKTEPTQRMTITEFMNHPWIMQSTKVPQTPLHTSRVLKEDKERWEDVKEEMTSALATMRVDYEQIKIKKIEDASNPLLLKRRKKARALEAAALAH

[7] = biological target: Testis-specific serine/threonine-protein kinase 1 (Homo sapiens) (UniProt Q9BXA7); test: Inhibition of recombinant human N-terminal GST-tagged TSSK1 (1 to 367 residues) expressed in Escherichia coli assessed as remaining activity at 1 uM using KKKVSRSGLYRSPSMPENLNRPR as substrate incubated for 30 mins in presence of [gamma-33P]ATP by filter binding method relative to control; summary of the method: as §1
Sequence of Testis-specific serine/threonine-protein kinase 1 (Homo sapiens) (Q9BXA7 whole entry, the tested form may be a part): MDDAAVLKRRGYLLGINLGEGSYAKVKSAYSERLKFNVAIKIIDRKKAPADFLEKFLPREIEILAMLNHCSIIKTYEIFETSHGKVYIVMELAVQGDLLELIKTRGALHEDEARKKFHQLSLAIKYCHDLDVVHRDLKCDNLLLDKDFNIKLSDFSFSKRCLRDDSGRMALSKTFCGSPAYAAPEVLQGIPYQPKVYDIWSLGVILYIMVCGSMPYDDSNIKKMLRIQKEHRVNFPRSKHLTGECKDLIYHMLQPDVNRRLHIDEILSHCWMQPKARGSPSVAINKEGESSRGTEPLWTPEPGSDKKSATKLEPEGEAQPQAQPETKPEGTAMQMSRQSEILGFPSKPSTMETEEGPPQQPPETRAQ

[8] = tested on: MEF; test: Antiproliferative activity against NUAK1+/+ MEF cells assessed as reduction in cell viability at 10 uM after 5 days by CellTiter 96 non-radioactive cell proliferation assay; assay type: functional, cell-based; conditions: Mus musculus, time 5.0 day
Summary of the method: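 Colorimetric CellTiter 96 AQueous proliferation assay in 96-well format; 2000 cells/well seeded for U2OS, 3000 cells/well for MEFs; grown 5 days with or without 10 μM inhibitor; run in triplicate. Inhibitors dissolved in DMSO, final DMSO in medium ≤1%. MEFs cultured in DMEM/10% FBS, glutamine, non-essential amino acids, sodium pyruvate.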

[9] = biological target: Serine/threonine-protein kinase PLK1 (Homo sapiens) (UniProt P53350); test: Inhibition of recombinant human N-terminal His6-tagged PLK1 (1 to 603 residues) expressed in baculovirus infected Sf21 cells assessed as remaining activity at 1 uM using ISDELMDATFADQEAKKK as substrate incubated for 30 mins in presence of [gamma-33P]ATP by filter binding method relative to control; summary of the method: as §1
Sequence of Serine/threonine-protein kinase PLK1 (Homo sapiens) (P53350 whole entry, the tested form may be a part): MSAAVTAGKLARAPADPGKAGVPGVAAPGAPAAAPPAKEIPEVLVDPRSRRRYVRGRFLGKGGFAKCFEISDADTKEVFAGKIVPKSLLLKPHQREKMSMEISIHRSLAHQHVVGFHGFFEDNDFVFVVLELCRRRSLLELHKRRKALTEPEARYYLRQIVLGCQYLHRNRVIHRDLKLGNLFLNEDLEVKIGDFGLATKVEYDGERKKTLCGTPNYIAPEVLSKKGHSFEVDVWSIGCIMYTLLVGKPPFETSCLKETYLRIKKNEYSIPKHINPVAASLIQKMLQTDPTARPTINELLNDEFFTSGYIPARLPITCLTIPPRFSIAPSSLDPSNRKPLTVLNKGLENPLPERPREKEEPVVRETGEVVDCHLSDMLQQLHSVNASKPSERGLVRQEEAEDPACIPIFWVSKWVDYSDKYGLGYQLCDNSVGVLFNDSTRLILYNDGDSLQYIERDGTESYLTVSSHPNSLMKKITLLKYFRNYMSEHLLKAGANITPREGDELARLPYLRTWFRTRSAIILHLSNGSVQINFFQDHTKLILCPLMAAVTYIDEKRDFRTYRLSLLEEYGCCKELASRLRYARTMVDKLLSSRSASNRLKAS

[10] = biological target: Dual specificity tyrosine-phosphorylation-regulated kinase 3 (Homo sapiens) (UniProt O43781); test: Inhibition of recombinant human N-terminal GST-tagged DYRK3 (1 to 588 residues) expressed in Escherichia coli assessed as remaining activity at 1 uM using KKISGRLSPIMTEQ as substrate incubated for 30 mins in presence of [gamma-33P]ATP by filter binding method relative to control; summary of the method: as §1
[11] = biological target: T1, NUAK family SNF1-like kinase 1 (Homo sapiens); test: Inhibition of NUAK1 in human U2OS cells assessed as reduction in MYPT1 phosphorylation at Ser445 residues at 10 uM after 16 hrs by immunoblot analysis; assay type: cell-based
Summary of the method: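 U2OS cells or NUAK1+/+ MEFs treated with or without 10 μM inhibitor for 16 h, then 20 min in EDTA-PBS dissociation buffer with 10 μM inhibitor or DMSO; detached by tapping and 70 g 3 min spin, lysed immediately and immunoblotted for MYPT1 p-Ser445; three separate experiments.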

[12] = biological target: Ribosomal protein S6 kinase alpha-1 (Homo sapiens) (UniProt Q15418); test: Inhibition of recombinant human N-terminal His6-tagged RSK1 (1 to 735 residues) expressed in baculovirus infected Sf21 cells assessed as remaining activity at 1 uM using KKLNRTLSVA as substrate incubated for 30 mins in presence of [gamma-33P]ATP by filter binding method relative to control; summary of the method: as §1
Sequence of Ribosomal protein S6 kinase alpha-1 (Homo sapiens) (Q15418 whole entry, the tested form may be a part): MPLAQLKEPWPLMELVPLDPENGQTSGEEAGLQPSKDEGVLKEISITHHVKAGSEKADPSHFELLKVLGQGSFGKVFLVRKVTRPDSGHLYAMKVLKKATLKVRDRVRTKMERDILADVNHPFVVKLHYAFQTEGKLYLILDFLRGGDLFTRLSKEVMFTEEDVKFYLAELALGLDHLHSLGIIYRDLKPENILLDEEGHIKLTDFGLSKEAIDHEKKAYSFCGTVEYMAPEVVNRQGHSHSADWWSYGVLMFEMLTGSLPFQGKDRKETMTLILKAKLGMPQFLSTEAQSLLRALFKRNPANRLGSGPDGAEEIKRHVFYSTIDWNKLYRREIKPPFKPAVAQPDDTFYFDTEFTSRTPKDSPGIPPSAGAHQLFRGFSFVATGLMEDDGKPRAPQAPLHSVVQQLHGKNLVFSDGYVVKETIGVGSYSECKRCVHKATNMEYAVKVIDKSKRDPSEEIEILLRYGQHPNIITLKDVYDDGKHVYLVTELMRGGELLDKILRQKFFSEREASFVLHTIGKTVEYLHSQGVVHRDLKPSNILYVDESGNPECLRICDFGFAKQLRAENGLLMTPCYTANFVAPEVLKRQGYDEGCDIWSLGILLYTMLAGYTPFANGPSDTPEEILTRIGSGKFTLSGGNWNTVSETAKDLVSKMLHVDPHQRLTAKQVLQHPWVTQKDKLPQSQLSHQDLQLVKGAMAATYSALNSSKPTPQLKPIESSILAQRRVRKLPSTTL

Question: What does the source list for `CCC(=O)Nc1cccc(Oc2nc(Nc3ccc(N4CCN(C)CC4)cc3OC)ncc2Cl)c1`?
Answer: Activity [1]: 96%; inhibition [2]: Dose-Dependent Effect; Activity [3]: 84%; Activity [4]: 73%; Activity [5]: 83%; Activity [6]: 82%; Activity [7]: 58%; inhibition [8]: Active; Activity [9]: 84%; Activity [10]: 71%; inhibition [11]: Active; Activity [12]: 67%
